Assay results: publication PMC5280578 (Journal of neurosurgery, 2016)
Where “and” joins values, the source holds several entries; their conditions need not be identical. Equal entries are not always repeated. Where two headings read alike, the source gives them in different places.

Tests used:
[1] = system: GBM flank xenografts; conditions: ISA27 alone; cited from earlier work
[2] = system: U87-MG cells; conditions: in vitro; cited from earlier work
[3] = rats; administration for 10 days; effects reversible; cited from earlier work
[4] = monkeys; administration for 10 days; effects reversible; cited from earlier work
[5] = system: GBM10 flank tumors; experiment: Western blot analysis of GBM10 flank tumor lysates; assay type: in vivo, NSG mice; conditions: 66 mg/kg TMZ, 100 mg/kg nutlin3a, 3 consecutive days; for MDM2 and p53 levels in tumors: 2 hours after last dose
In short: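 NSG mice received 5 × 10^6 GBM10 cells in the right flank. At approximately 200 mm3, mice were dosed orally for 3 consecutive days with vehicle, 66 mg/kg TMZ, 100 mg/kg nutlin3a (methylcellulose/Tween 80), or the combination. Tumors were harvested 2 h after the last dose. Lysates were made in RIPA buffer with protease/phosphatase inhibitors, run on 4–20% SDS-PAGE, and transferred to nitrocellulose. Detection was by HRP-chemiluminescence, with densitometry normalized to loading control.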

[6] = system: U87-MG cells; experiment: Western blot analysis of target proteins and cell cycle markers; assay type: cell-based, human
In short: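 U87-MG cells were treated with vehicle, 25 μM TMZ, 5 μM nutlin3a, or the combination for 24 h or 72 h. RIPA lysates were resolved on 4–20% SDS-PAGE and transferred to nitrocellulose. Primary antibodies were used at 1:1000 and HRP secondaries at 1:5000, with chemiluminescent film detection. Densitometry was normalized to loading control and expressed relative to vehicle. Six independent experiments at 24 h; two at 72 h.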

[7] = assay type: in vivo, NSG mice; conditions: peripheral blood, three cycles
[8] = system: U87-MG flank xenografts; experiment: Efficacy in ectopic U87-MG flank xenografts; assay type: in vivo, NSG mice; conditions: 5 mg/kg TMZ, 100 mg/kg nutlin3; 2 treatment cycles
In short: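 NSG mice received 4 × 10^6 U87-MG cells in the right flank. At approximately 150 mm3, tumor-bearing mice were randomized into cohorts of 6–8. Dosing was oral: vehicle, 5 mg/kg TMZ, 100 mg/kg racemic nutlin3, or the combination, for 2 treatment cycles. Caliper measurements were taken twice weekly, and volume = (α2 × β)/2 (α shorter, β longer dimension). Data are mean ± SEM.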

[9] = system: GBM10 intracranial tumors; experiment: Survival in orthotopic intracranial GBM10 xenograft model; assay type: in vivo, NSG mice
[10] = Nutlin3 concentration in U87-MG flank xenografts; assay type: in vivo, NSG mice; conditions: 4 hours postadministration
In short: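 Tumors from NSG mice bearing U87-MG flank xenografts were collected 4 h after oral nutlin3 dosing. A vehicle-treated tumor served as background control. Samples were flash-frozen and stored at −80°C. Nutlin3 was recovered by liquid-liquid extraction and quantified by HPLC-MS/MS (API 4000), with caylin as internal standard. Two tumor samples were analyzed.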

[11] = Pharmacokinetic analysis of nutlin3 in NSG mice; assay type: in vivo
In short: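 Racemic nutlin3 was given orally to NSG mice. Plasma was collected, flash-frozen and kept at −80°C. Drug was recovered by liquid-liquid extraction and quantified by HPLC-MS/MS (API 4000) to derive pharmacokinetic parameters.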

[12] = system: GBM10 cells; experiment: Wound-healing assay; assay type: cell-based, human; conditions: 25 μM TMZ, 10 μM nutlin3a; 12 hours
In short: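 GBM10 monolayers at 80–90% confluence were scratched with a pipette tip. Debris was washed off with medium, cells were rinsed in serum-free DMEM, and the gap was photographed at hour 0. Cells were then cultured in DMEM with 10% FBS containing vehicle, 25 μM TMZ, 10 μM nutlin3a, or the combination for 12 h. The marked gap was imaged every 2 h and its width measured. Three repeats.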

[13] = system: GBM10 cells; experiment: Western blot analysis of target proteins and cell cycle markers; assay type: cell-based, human
In short: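 Cultured GBM10 cells were treated with vehicle, 25 μM TMZ, 10 μM nutlin3a, or the combination for 72 h (cell-cycle markers). A second set received 200 μM TMZ plus 2 μM nutlin3a for 24, 48 or 72 h. RIPA lysates were run on 4–20% SDS-PAGE and transferred to nitrocellulose. Primary antibodies were used at 1:1000 and HRP secondaries at 1:5000, with chemiluminescent detection. Densitometry was normalized to loading control relative to vehicle (24 h: 3 independent experiments).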

[14] = Nutlin3a concentrations in normal brain and intracranial tumor tissue; assay type: in vivo, NSG mice; conditions: 100 mg/kg nutlin3a; 4 hours
In short: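 NSG mice carried GBM10, GBM43 or SK28 melanoma cells implanted stereotactically in the right cerebral hemisphere. At 21 days post-implantation, mice received 100 mg/kg nutlin3a orally; tumor-free mice were dosed likewise. After 4 h, plasma and brains were collected and the tumor area was excised. Samples were frozen at −80°C, extracted by liquid-liquid extraction, and assayed by HPLC-MS/MS. Each point is one mouse.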

[15] = system: GBM10 cells; experiment: Matrigel invasion assay; assay type: cell-based, human; conditions: 25 μM TMZ, 10 μM nutlin3a; 8 hours
[16] = system: U87-MG cells; experiment: Apoptosis assay; assay type: cell-based, human; conditions: 25 μM TMZ, 1.25 or 5 μM nutlin3a; Day 5 posttreatment
In short: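 U87-MG cells were treated with vehicle, 25 μM TMZ, 1.25 or 5 μM nutlin3a (DMSO stock diluted in medium), or TMZ/nutlin3a combinations. TMZ was dissolved in PBS or medium and used immediately. On Day 5 post-treatment, cells were stained with Annexin V-FITC and 7-AAD. Early apoptotic and late apoptotic/necrotic fractions were quantified by flow cytometry.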

[17] = Dose-response curves of nutlin enantiomers; conditions: nutlin3a vs nutlin3b; data not shown
[18] = murine bone marrow; cited from earlier work
[19] = 25 μM TMZ, 5 μM nutlin3a, 24 hours

For O=C1[C@@H]2CS[C@@]3(C(=O)Nc4ccccc43)N2C(=O)N1Cc1ccc(Cl)cc1 [ISA27], the “Growth of GBM flank xenografts” value [1] is listed as “inhibited growth” and the “Interaction with TMZ to kill U87-MG cells” value [2] is listed as “synergized”.

In the case of CCOc1cc(C(C)(C)C)ccc1C1=N[C@@](C)(c2ccc(Cl)cc2)[C@@](C)(c2ccc(Cl)cc2)N1C(=O)N1CCN(CCCS(C)(=O)=O)CC1 [RG7112], the Platelet production [3] is listed as “decreased platelet production” and the Platelet production [4] is listed as “decreased platelet production”.

With Cn1nnc2c(C(N)=O)ncn2c1=O [TMZ, temozolomide] the “p53 (S15) levels in tumors” value [5] was “increased”, the “MDM2 and p53 levels in tumors” value [5] was “increased” and the “Levels of total p53, p53 (S15) and MDM2” value [6, 19] was “increased”. The APE1 level ([6]; 72 hours) was “decreased”, the “White and red blood cell counts compared with vehicle-treated mice” value ([7]; Day 30 and Day 43) was “significant decrease” and the Platelets ([7]; Day 30 only) was “significantly decreased”. The “Tumor growth / tumor volume compared with vehicle” value [8] was “significant decrease in tumor volume”, the “Survival compared with vehicle or nutlin3a” value ([9]; 66 mg/kg TMZ once daily, 100 mg/kg nutlin3a, 2 cycles, p < 0.05) was “significantly increased” and the “Increase in survival compared with vehicle-treated mice” value ([9]; three 5-day cycles) was “approximately 13%”.

With COc1ccc(C2=N[C@@H](c3ccc(Cl)cc3)[C@@H](c3ccc(Cl)cc3)N2C(=O)N2CCNC(=O)C2)c(OC(C)C)c1 [nutlin3] the “Nutlin3 in U87-MG flank xenografts” value [10] was “detected”, the “Tumor growth / tumor volume compared with vehicle” value [8] was “significantly slowed tumor growth” and the Cmax ([11]; NSG, mouse, in vivo, po) was 20400 ng/mL and 37 µM. For the same compound, the Tmax ([11]; NSG, mouse, in vivo, po) was 1 h, the Vd/F ([11]; NSG, mouse, in vivo, po) was 0.113 L and the half-life ([11]; NSG, mouse, in vivo, po) was 4.5 h. The Cl/F ([11]; racemic nutlin3, NSG mice) was 0.29 mL/min.

In the case of COc1ccc(C2=N[C@@H](c3ccc(Cl)cc3)[C@@H](c3ccc(Cl)cc3)N2C(=O)N2CCNC(=O)C2)c(OC(C)C)c1 [nutlin3a], the “MDM2 and p53 levels in tumors” value [5] is reported as “increased”, the GBM10 migration [12] is reported as “significantly inhibited” and the “Cell cycle arrest by cell cycle–specific markers (pRb S780, pHH3, TopoIIα)” value ([13]; 10 μM nutlin3a, 25 μM TMZ, 72 hours) is reported as “arrested in G0/G1”. The “MDM2 and p21 levels” value ([13]; 200 μM TMZ, 2 μM nutlin3a, 24 hours) was “significantly increased”, the “Nutlin3a levels in brain tumor tissues versus normal brain tissue” value [14] was “higher levels” and the “Cell cycle arrest by cell cycle–specific markers (pRb S780, pHH3, TopoIIα)” value ([6]; 5 μM nutlin3a, 25 μM TMZ, 72 hours) was “arrested in G0/G1”. For the same compound, the “Levels of total p53, p53 (S15) and MDM2” value [6, 19] was “increased”, the p21 levels [6, 19] was “increased” and the APE1 level ([6]; 72 hours) was “decreased”. The GBM10 invasion [15] was “significantly inhibited”, the “Early and late apoptotic/necrotic cells compared with control or TMZ alone” value [16] was “significant increases” and the “Relative potency of enantiomers” value [17] was “more potent enantiomer”. For the same compound, the “Survival of mice with intracranial GBM tumors, single agent” value ([9]; 100 mg/kg nutlin3a twice daily, 2 consecutive 5-day cycles) was “did not increase survival” and the “Nutlin3a detected in bone marrow” value [18] was “low levels”.
